Measured values reported in ChEMBL document CHEMBL1799960, “Diadenosine 5',5''-(boranated)polyphosphonate analogues as selective nucleotide pyrophosphatase/phosphodiesterase inhibitors” (J Med Chem, 2010).
The source made the active and inactive calls. The calls are words filed in the database; no cut-off is given here.

Columns and labels:
[1] = target: T1, Ectonucleoside triphosphate diphosphohydrolase 8 (Homo sapiens) (UniProt Q5MY95); test: Inhibition of human NTPDase8 expressed in COS7 cells assessed as amount of inorganic phosphate released using ATP as the substrate at 100 uM after 15 mins by malachite green reagent method; format: cell-based; settings: COS-7
T1 sequence (whole entry): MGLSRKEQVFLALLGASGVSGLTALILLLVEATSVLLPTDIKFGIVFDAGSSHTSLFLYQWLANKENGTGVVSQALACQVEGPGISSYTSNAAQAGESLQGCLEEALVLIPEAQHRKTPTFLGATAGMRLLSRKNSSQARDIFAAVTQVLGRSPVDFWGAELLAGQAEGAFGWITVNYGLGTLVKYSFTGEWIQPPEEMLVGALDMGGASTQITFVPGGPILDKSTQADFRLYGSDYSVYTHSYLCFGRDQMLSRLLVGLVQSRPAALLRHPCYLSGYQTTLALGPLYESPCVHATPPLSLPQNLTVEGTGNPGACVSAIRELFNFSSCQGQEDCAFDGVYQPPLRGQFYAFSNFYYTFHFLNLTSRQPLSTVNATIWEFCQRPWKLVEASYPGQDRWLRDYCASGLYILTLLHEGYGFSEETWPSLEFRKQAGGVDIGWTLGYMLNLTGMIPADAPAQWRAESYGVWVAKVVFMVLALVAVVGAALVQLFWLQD
How it was run: (§1)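 Protein extracts of transfected COS-7 cells (ecto-5'-nucleotidase: 100 μM AMP substrate; NTPDases: 100 μM ATP) were preincubated 3 min at 37 °C in Tris-Ringer pH 7.3 with inhibitor at 100 μM final. After 15 min, malachite green stop; Pi read at 630 nm. Activity given as % of substrate-only control. Mean ± SD of three experiments in triplicate.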

[2] = target: P2Y purinoceptor 1 (Homo sapiens, UniProt P47900); test: Ratio EC50 for ATP to compound for GFP tagged-human P2Y1 receptor expressed in human 1321N1 cells assessed as elevation in calcium level after 30 mins by fluorescence spectrophotometric analysis; format: functional, cell-based
P2Y purinoceptor 1, sequence (P47900 whole entry): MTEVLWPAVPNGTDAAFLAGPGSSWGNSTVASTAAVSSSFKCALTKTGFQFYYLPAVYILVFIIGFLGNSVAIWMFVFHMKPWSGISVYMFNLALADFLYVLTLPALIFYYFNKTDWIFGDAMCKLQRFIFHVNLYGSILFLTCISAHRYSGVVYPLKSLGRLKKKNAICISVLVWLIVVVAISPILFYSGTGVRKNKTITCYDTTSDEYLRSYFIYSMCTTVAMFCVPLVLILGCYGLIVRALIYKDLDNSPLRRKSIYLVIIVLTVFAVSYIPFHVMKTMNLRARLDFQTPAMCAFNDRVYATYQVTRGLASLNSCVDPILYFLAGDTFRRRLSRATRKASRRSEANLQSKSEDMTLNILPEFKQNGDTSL

[3] = target: T2, Ectonucleotide pyrophosphatase/phosphodiesterase family member 1 (Homo sapiens) (UniProt P22413); test: Inhibition of human NPP1 in human HT29 cells assessed as production of p-nitrophenol using pnp-TMP as the substrate […]; format: cell-based; settings: HT-29
T2 sequence (whole entry): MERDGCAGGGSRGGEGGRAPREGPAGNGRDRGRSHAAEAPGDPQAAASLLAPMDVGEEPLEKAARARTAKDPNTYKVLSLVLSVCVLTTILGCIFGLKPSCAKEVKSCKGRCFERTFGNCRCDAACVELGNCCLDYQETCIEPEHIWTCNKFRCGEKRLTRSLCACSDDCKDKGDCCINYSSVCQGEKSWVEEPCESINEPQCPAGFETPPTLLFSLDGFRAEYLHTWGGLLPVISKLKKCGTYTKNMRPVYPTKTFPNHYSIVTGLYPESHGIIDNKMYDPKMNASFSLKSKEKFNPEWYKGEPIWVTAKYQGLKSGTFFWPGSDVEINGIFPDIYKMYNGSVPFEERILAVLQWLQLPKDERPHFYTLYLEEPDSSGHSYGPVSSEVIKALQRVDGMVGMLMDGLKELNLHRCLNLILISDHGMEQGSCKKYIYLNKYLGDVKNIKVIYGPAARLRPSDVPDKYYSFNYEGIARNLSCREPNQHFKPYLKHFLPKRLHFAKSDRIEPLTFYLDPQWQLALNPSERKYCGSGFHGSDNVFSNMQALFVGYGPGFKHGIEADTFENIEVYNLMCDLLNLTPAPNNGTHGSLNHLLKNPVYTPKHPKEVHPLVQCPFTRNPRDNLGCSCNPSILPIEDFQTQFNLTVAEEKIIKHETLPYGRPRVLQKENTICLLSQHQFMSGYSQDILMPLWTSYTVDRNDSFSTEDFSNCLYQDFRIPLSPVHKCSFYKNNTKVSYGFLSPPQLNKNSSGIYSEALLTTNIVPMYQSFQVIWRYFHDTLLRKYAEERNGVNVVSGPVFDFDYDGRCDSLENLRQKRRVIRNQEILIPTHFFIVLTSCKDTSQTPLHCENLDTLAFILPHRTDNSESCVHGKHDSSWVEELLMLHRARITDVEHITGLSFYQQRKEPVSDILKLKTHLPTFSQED

[4] = target: T2, Ectonucleotide pyrophosphatase/phosphodiesterase family member 1 (Homo sapiens); test: Inhibition of human NPP1 expressed in COS7 cells assessed as production of p-nitrophenol using Ap5A as the substrate at 100 uM after 30 mins […]; format: cell-based; settings: COS-7
[5] = target: P2Y purinoceptor 2 (Homo sapiens) (UniProt P41231); test: Agonist activity at GFP tagged-human P2Y2 receptor expressed in human 1321N1 cells assessed as elevation in calcium level at 25 uM after 30 mins by fluorescence spectrophotometric analysis; format: functional, cell-based
P2Y purinoceptor 2 (Homo sapiens), sequence (P41231 whole entry): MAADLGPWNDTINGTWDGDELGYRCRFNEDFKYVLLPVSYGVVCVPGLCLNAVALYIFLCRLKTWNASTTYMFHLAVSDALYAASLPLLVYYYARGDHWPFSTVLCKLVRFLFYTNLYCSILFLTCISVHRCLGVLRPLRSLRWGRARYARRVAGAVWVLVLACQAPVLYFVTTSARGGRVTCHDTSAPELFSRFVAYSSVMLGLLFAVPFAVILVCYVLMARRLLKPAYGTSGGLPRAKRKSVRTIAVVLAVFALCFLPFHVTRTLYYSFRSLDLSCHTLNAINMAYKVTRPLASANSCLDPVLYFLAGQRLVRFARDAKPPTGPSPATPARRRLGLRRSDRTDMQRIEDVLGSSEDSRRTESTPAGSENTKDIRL

[6] = target: T3, Ectonucleoside triphosphate diphosphohydrolase 2 (Homo sapiens) (UniProt Q9Y5L3); test: Inhibition of human NTPDase2 expressed in COS7 cells assessed as amount of inorganic phosphate released using ATP as the substrate at 100 uM after 15 mins by malachite green reagent method; format: cell-based; settings: COS-7; how it was run: as §1
T3 sequence (whole entry): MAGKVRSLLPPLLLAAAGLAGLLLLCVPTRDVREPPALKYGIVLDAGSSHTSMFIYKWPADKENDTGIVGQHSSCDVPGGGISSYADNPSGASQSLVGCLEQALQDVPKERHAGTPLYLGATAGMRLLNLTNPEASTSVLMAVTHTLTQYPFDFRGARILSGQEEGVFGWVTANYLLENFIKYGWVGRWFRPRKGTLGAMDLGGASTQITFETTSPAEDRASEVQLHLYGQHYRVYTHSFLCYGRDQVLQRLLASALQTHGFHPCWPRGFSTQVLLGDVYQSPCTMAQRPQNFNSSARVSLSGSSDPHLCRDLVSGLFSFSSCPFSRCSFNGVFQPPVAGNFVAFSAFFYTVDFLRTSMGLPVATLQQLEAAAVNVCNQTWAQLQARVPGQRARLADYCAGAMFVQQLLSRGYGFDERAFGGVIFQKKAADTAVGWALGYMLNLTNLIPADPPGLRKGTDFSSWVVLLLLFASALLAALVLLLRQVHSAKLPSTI

[7] = target: T4, Ectonucleotide pyrophosphatase/phosphodiesterase family member 1 (Homo sapiens, UniProt P22413); test: Inhibition of human NPP1 expressed in COS7 cells assessed as enzyme-substrate-inhibitor dissociation constant using pnp-TMP as the substrate after 15 mins […]; format: cell-based, COS-7
T4 sequence (P22413 whole entry): T2 sequence (whole entry)

[8] = target: T2, Ectonucleotide pyrophosphatase/phosphodiesterase family member 1 (Homo sapiens); test: Inhibition of human NPP1 in human Saos2 cells assessed as production of p-nitrophenol using pnp-TMP as the substrate […]; format: cell-based; settings: SAOS-2

In the case of BP(=O)(OP(=O)(O)CP(=O)(O)OC[C@H]1O[C@@H](n2cnc3c(N)ncnc32)C[C@@H]1O)OP(=O)(O)CP(=O)(O)OC[C@H]1O[C@@H](n2cnc3c(N)ncnc32)C[C@@H]1O, the inhibition [1] is reported as “inactive”, the Ratio EC50 [2] is reported as greater than 200 and the inhibition [3] is reported as 90%. The inhibition [4] was 60%, the Activity [5] was “inactive” and the inhibition [6] was 10%. The Ki [7] was 145 µM and the inhibition [8] was 90%.
Nc1ncnc2c1ncn2[C@@H]1O[C@H](COP(=O)(O)CP(=O)(O)OP(=O)(O)CP(=O)(O)OC[C@H]2O[C@@H](n3cnc4c(N)ncnc43)[C@H](O)[C@@H]2O)[C@@H](O)[C@H]1O was tested, and the inhibition [1] was “inactive”, the Ratio EC50 [2] was 60 and the inhibition [3] was 80%. For the same compound, the inhibition [4] was 20%, the Activity [5] was “inactive” and the inhibition [6] was 10%. The Ki [7] was 147 µM and the inhibition [8] was 80%.
With Nc1ncnc2c1ncn2[C@H]1C[C@H](O)[C@@H](COP(=O)(O)CP(=O)(O)OP(=O)(O)CP(=O)(O)OC[C@H]2O[C@@H](n3cnc4c(N)ncnc43)C[C@@H]2O)O1 the inhibition [1] was “inactive”, the Ratio EC50 [2] was 200 and the inhibition [3] was 80%. For the same compound, the inhibition [4] was 60%, the Activity [5] was “inactive” and the inhibition [6] was 10%. The Ki [7] was 80 µM and the inhibition [8] was 80%.
BP(=O)(OP(=O)(O)CP(=O)(O)OC[C@H]1O[C@@H](n2cnc3c(N)ncnc32)[C@H](O)[C@@H]1O)OP(=O)(O)CP(=O)(O)OC[C@H]1O[C@@H](n2cnc3c(N)ncnc32)[C@H](O)[C@@H]1O was tested, and the inhibition [1] was “inactive”, the Ratio EC50 [2] was 2 and the inhibition [3] was 90%. The inhibition [4] was 60%, the Activity [5] was “inactive” and the inhibition [6] was 10%. The Ki [7] was 31 µM and the inhibition [8] was 90%.
